Data: ChEMBL document CHEMBL1157168, “Potent anti-prostate cancer agents derived from a novel androgen receptor down-regulating agent” (Bioorg Med Chem, 2008)

Tests used:
LNCaP [1] = assay: Cytotoxicity against human LNCaP cells after 5 days by MTT assay; format: functional; details: 120 h
Outline: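 LNCaP cells (RPMI 1640, 10% FBS, 1% penicillin/streptomycin, 37 °C, 5% CO2) seeded at 2 × 10^4 cells/well, left to adhere 24 h, then exposed to compounds in DMSO for five days, with compound and medium renewed on day 3. MTT (0.5 mg/mL) added for 2 h, formazan dissolved in DMSO, absorbance read at 560 nm. Triplicate wells, three independent experiments. GI50 from nonlinear regression.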

PC-3 = assay: Cytotoxicity against human PC3 cells after 5 days by MTT assay; format: functional; details: PC-3, 120 h
Outline: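 Growth inhibition by MTT assay with absorbance read at 560 nm. Values are means of three independent experiments.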

LNCaP [2] = assay: Down regulation of androgen receptor expression in human LNCaP cells by Western blot analysis; format: functional, cell-based
Outline: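 LNCaP cells cultured in T25 flasks and treated with compounds. Lysates made in 0.1 M Tris, 0.5% Triton X-100 and protease inhibitor, protein measured by Bradford assay, then run on 10% SDS-PAGE. AR detected with monoclonal AR441 (1:500) and HRP anti-mouse secondary (1:2000) by ECL. Signal normalized to β-actin.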

[3] = biological target: T1, Androgen receptor (Homo sapiens) (UniProt P10275); assay: Displacement of [3H]R1881 from wild type androgen receptor expressed in human PC3 cells; format: cell-based; details: PC-3
T1 sequence (whole entry): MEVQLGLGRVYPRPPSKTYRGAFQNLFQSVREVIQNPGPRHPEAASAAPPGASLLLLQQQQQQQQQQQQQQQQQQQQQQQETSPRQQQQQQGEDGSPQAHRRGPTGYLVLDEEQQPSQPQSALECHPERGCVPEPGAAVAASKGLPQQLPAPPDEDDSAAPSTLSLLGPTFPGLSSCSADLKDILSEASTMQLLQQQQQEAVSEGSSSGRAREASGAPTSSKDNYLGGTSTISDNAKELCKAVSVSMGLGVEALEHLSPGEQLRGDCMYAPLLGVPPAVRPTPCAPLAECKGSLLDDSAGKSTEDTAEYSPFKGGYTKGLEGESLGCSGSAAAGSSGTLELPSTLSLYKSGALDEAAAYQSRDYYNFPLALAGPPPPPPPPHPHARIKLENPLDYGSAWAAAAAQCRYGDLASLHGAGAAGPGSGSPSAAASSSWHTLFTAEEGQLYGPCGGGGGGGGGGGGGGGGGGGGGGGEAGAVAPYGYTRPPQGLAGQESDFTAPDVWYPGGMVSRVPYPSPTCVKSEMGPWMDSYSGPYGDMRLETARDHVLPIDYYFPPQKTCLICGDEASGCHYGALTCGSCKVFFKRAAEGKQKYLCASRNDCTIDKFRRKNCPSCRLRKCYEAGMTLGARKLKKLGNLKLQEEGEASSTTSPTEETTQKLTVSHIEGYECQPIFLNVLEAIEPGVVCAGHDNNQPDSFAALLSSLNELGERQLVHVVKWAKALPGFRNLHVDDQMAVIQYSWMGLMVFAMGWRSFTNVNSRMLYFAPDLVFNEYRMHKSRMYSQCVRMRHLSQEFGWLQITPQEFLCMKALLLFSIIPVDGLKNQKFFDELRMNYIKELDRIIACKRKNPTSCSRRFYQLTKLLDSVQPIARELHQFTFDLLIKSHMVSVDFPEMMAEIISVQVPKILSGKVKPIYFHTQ

[4] = biological target: T1, Androgen receptor (Homo sapiens); assay: Displacement of [3H]R1881 from wild type androgen receptor expressed in human PC3 cells at 10 uM; format: cell-based; details: PC-3
[5] = biological target: T1, Androgen receptor (Homo sapiens); assay: Displacement of [3H]R1881 from mutated androgen receptor expressed in human LNCaP cells; format: cell-based
[6] = biological target: T1, Androgen receptor (Homo sapiens); assay: Displacement of [3H]R1881 from wild type androgen receptor expressed in human PC3 cells at 20 uM; format: cell-based; details: PC-3
[7] = biological target: T1, Androgen receptor (Homo sapiens); assay: Activity at androgen receptor expressed in human LNCaP cells assessed as decrease in dihydrotestosterone-stimulated transcriptional activity at 10 uM after 18 hrs by luciferase reporter gene assay; format: cell-based; design: scale not given: the % may be the effect or the level left
Outline: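 LNCaP cells transiently transfected with the probasin-driven ARR2-Luc reporter, held in steroid-free medium, then given vehicle or compound with or without 5 nM DHT for 18 h before luciferase read-out. Mean of three independent experiments.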

Compound | GI50 (LNCaP [1]) [µM] | GI50 (PC-3) [µM] | also measured
Cc1ccc(S(=O)(=O)Nc2ccccc2[N+](=O)[O-])cc1 | 0.083 | 50.1 | EC50 (LNCaP [2]): > 150 µM
Cc1ccc(S(=O)(=O)Nc2ccccc2)cc1 | 24 | 38.9 | 
O=S(=O)(Nc1ccccc1)c1ccccc1 [PHENYL(PHENYLSULFONYL)AMINE] |  | > 100 | 
O=[N+]([O-])c1ccccc1NS(=O)(=O)c1ccccc1 | 0.0148 | 22.9 | 
Cc1ccc(N(C)S(=O)(=O)c2ccc(C)cc2)cc1 | 89.2 | 44.7 | 
Cc1ccc(NS(=O)(=O)c2ccc(C)cc2)cc1 | 0.00145 | 30.2 | Activity [3]: Dose-dependent effect; Activity [4]: 65%; Activity [5]: Dose-dependent effect; Activity [6]: 80%; EC50 (LNCaP [2]): 150 µM; Activity [7]: 80%
Cc1ccc(C#N)c(NS(=O)(=O)c2ccc(F)cc2)c1 | 30.2 | > 100 | 
Cc1ccc(NCc2ccccc2)cc1 [N-BENZYL-4-METHYLANILINE] | > 100 | 52.4 | 
Cc1ccc(NS(=O)(=O)c2ccccc2)c([N+](=O)[O-])c1 | 0.00295 | 60.2 | 
Cc1ccc(NS(=O)(=O)c2ccc(F)cc2)c(C(=O)O)c1 | 10.7 | > 100 | 
Cc1ccc(NS(=O)(=O)c2ccccc2)c(C(=O)O)c1 | 0.0182 |  | 
Cc1ccc(NS(=O)(=O)c2ccc(F)cc2)c([N+](=O)[O-])c1 | 0.00234 | 0.85 | Activity [3]: Dose-dependent effect; Activity [5]: Dose-dependent effect; Activity [7]: 50%
Cc1ccc(-c2nnn[nH]2)c(NS(=O)(=O)c2ccc(F)cc2)c1 | > 100 | > 100 | 
Cc1ccc(NC(=O)c2ccc(C)cc2)cc1 | 55 | 26.9 | 
Cc1ccc(S(=O)(=O)Nc2ccc(C)cc2[N+](=O)[O-])cc1 | 39.8 | 43.7 | 
Cc1ccc(CNc2ccc(C)cc2)cc1 | 19.1 | 29.5 | 
Cc1ccc(NS(=O)(=O)c2ccccc2)cc1 | 21.3 | 13.8 | 
